In ChEMBL document CHEMBL1153564 (Antimicrob Agents Chemother, 2008):
Converted amounts (≈) assume the structure as drawn. The source made the active and inactive calls. No cut-off for these calls is given here. Starred links: 1 amine or outer side, 2 acyl side, 3 side chain; linkers in the order of their positions; H or OH if unused. Positions of bridges follow the written chain, without caps; N, C: chain ends. Non-standard residues stand in square brackets, D forms with d. Residues, ends and D or L forms follow the SMILES beside them. *: point of attachment. pTerphenylCO(4''-OnC5H11) = CCCCCOc1ccc(-c2ccc(-c3ccc(C(=O)*)cc3)cc2)cc1; Orn(4R-OH,5R-OH) = O=C([C@H](C[C@@H](O)[C@@H](O)N[*:3])N[*:1])[*:2]; hTyr(3S-OH,4S-OH) = N[C@H](C(=O)O)[C@H](O)[C@@H](O)c1ccc(O)cc1; Pro(3S-OH,4S-Me) = C[C@H]1CN[C@H](C(=O)O)[C@H]1O; Hyp = O=C(O)[C@@H]1C[C@@H](O)CN1

Columns and labels:
[1] = test system: Nakaseomyces glabratus; assay: Antifungal activity against Candida glabrata 33616 assessed as complete growth inhibition after 24 hrs by CLSI end point method; format: functional; conditions: Nakaseomyces glabratus, 33616, 24 h
In short: (§1)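 Two end points were read against the drug-free control well: partial growth inhibition (the CLSI end point) and complete inhibition. Run in duplicate on four separate occasions; the value is the mean. Drug stock was made in DMSO and diluted in 0.9% NaCl.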

[2] = test system: Candida albicans; assay: Antifungal activity against Candida albicans 98-17 infected in neutropenic ICR/Swiss mouse candidiasis model assessed as fungal count per kidney administered 2 hrs postinfection measured up to 48 hrs; format: functional
In short: (§2)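 Untreated neutropenic mice infected via the tail vein (inoculum about 6.1 log10 CFU/ml, 0.1 ml). Growth is the rise in kidney CFU over 48 h. Kidneys were homogenised, serially diluted 1:10 and plated on SDA for 24 h at 35°C. Mean of three mice.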

[3] = test system: Serum; assay: Fraction unbound in Candida glabrata 5376-infected neutropenic ICR/Swiss mouse serum at 1.25 mg/kg, ip administered 2 hrs postinfection as single dose; format: ADME, organism-based; parameters: dose 1.25 mg/kg, route intraperitoneal; conditions: in vivo
[4] = test system: Nakaseomyces glabratus; assay: Antifungal activity against Candida glabrata 5376 infected in neutropenic ICR/Swiss mouse candidiasis model assessed as reduction of […] in kidney at 1.25 mg/kg, ip administered 2 hrs postinfection as single dose measured within 1 to 4 hrs post dosing by time-kill assay; format: functional, organism-based; parameters: dose 1.25 mg/kg
In short: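 Neutropenic mice given a single ip dose (1.25, 5 or 20 mg/kg) 2 h after tail-vein infection. Kidneys from 3 mice per time point collected nine times over 96 h. Homogenates serially diluted 1:10 and plated on SDA, 24 h at 35°C. Detection limit 100 CFU/ml.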

[5] = test system: Nakaseomyces glabratus; assay: Antifungal activity against Candida glabrata 35315 infected in neutropenic ICR/Swiss mouse candidiasis model assessed as dose required to maintain […] burden of 1.83 +/- 0.54 log10CFU per kidney administered intraperitoneally every 24 hrs up to 4 days measured per 24 hrs; format: functional
[6] = test system: Nakaseomyces glabratus; assay: Antifungal activity against Candida glabrata 513 assessed as partial growth inhibition after 24 hrs by CLSI end point method; format: functional; conditions: Nakaseomyces glabratus, 513, 24 h; in short: as §1
[7] = test system: Nakaseomyces glabratus; assay: Antifungal activity against Candida glabrata 32930 infected in neutropenic ICR/Swiss mouse candidiasis model assessed as fungal count per kidney administered 2 hrs postinfection measured up to 48 hrs; format: functional; in short: as §2
[8] = test system: Candida albicans; assay: Antifungal activity against Candida albicans K-1 infected in neutropenic ICR/Swiss mouse candidiasis model assessed as suppression of fungal regrowth at 5 mg/kg, ip administered 2 hrs postinfection as single dose by time-kill assay; format: functional, organism-based; parameters: dose 5 mg/kg
In short: (§3)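 Single ip dose (20, 5 or 1.25 mg/kg) given 2 h after iv infection of neutropenic mice with K-1. Three treated and three control mice were sampled at intervals over 96 h for kidney CFU. PAFE is the time for treated burden to rise 1 log10 after serum levels fall below MIC, minus the same time in controls. Free drug was taken as 1%.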

[9] = test system: Nakaseomyces glabratus; assay: Antifungal activity against Candida glabrata 5376 infected in neutropenic ICR/Swiss mouse candidiasis model assessed as […] burden per kidney administered intraperitoneally every 24 hrs up to 4 days measured per 96 hrs; format: functional; conditions: Nakaseomyces glabratus, 5376, Kidney, ip
In short: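 Neutropenic ICR/Swiss mice infected i.v. with the strain; therapy began 2 h later. Total doses of 1.25–320 mg/kg/96 h were given i.p. as 1, 2, 4 or 6 doses (q96h, q48h, q24h, q16h), three mice per regimen. Kidney CFU were counted after 4 days. Effect is the change from untreated controls at the end of therapy.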

[10] = test system: Candida albicans; assay: Antifungal activity against Candida albicans K-1 infected in neutropenic ICR/Swiss mouse candidiasis model assessed as prolongation of fungal growth suppression at 20 mg/kg, ip administered 2 hrs postinfection as single dose by time-kill assay; format: functional; conditions: route intraperitoneal; in short: as §3
[11] = test system: Nakaseomyces glabratus; assay: Antifungal activity against Candida glabrata 5592 assessed as complete growth inhibition after 24 hrs by CLSI end point method; format: functional; conditions: Nakaseomyces glabratus, 5592, 24 h; in short: as §1
[12] = test system: Nakaseomyces glabratus; assay: Antifungal activity against Candida glabrata 34341 assessed as partial growth inhibition after 24 hrs by CLSI end point method; format: functional; conditions: Nakaseomyces glabratus, 34341, 24 h; in short: as §1
[13] = test system: Candida albicans; assay: Antifungal activity against Candida albicans K-1 infected in neutropenic ICR/Swiss mouse candidiasis model assessed as […] burden per kidney administered intraperitoneally every 16 hrs up to 4 days measured per 96 hrs; format: functional; conditions: K-1, Kidney, ip
In short: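 Neutropenic mice were infected iv with C. albicans K-1 2 h before therapy. Total doses of 1.25, 5, 20, 80 and 320 mg/kg/96 h were split into 1, 2, 4 or 6 ip doses (q96h, q48h, q24h, q16h), three mice per regimen. Effect is the log10 CFU/kidney relative to untreated controls at 96 h. Static and 1-log doses were taken from a Hill model fit.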

[14] = test system: Nakaseomyces glabratus; assay: Antifungal activity against Candida glabrata 33609 infected in neutropenic ICR/Swiss mouse candidiasis model assessed as fungal count per kidney administered 2 hrs postinfection measured up to 48 hrs; format: functional
In short: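 Female ICR/Swiss mice (23–27 g) made neutropenic with cyclophosphamide s.c. (150 mg/kg day −4, 100 mg/kg day −1, 100 mg/kg day +2). Infected by tail vein with 0.1 ml inoculum (~6.1 log10 CFU/ml). Kidneys of untreated mice were homogenised and plated on SDA for 24 h at 35°C. Growth over 48 h is given as log10 CFU/kidney.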

[15] = AUC (0 to infinity) in serum of neutropenic ICR/Swiss mouse candidiasis model at 20 mg/kg, ip by reverse-phase high-pressure liquid chromatography; format: ADME, organism-based; parameters: time infinity, dose 20 mg/kg, route intraperitoneal
In short: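 Single ip dose in 0.2 ml to infected neutropenic mice. Serum from groups of three isoflurane-anaesthetised mice at 1, 4, 8, 12, 24 and 48 h, stored −80°C. Drug measured by reverse-phase HPLC with fluorescence detection against loratadine internal standard (calibration 10–50,000 ng/ml). Noncompartmental analysis; AUC by trapezoidal rule.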

[16] = test system: Nakaseomyces glabratus; assay: Antifungal activity against Candida glabrata 5376 infected in neutropenic ICR/Swiss mouse candidiasis model assessed as prolongation of fungal growth suppression at 20 mg/kg, ip administered 2 hrs postinfection as single dose by time-kill assay; format: functional; conditions: route intraperitoneal
In short: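 Neutropenic mice were infected i.v. and 2 h later given a single i.p. dose (1.25, 5 or 20 mg/kg). Groups of three treated and three control mice were killed at intervals over 96 h, and kidney CFU were counted on SDA (limit 100 CFU/ml). The post-antifungal effect is t − c: the time for a 1 log10 CFU/kidney increase once serum levels fall below the MIC in treated mice, minus the same time in controls.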

[17] = test system: Nakaseomyces glabratus; assay: Antifungal activity against Candida glabrata 5376 infected in neutropenic ICR/Swiss mouse candidiasis model assessed as suppression of fungal regrowth at 1.25 mg/kg, ip administered 2 hrs postinfection as single dose by time-kill assay; format: functional, organism-based; parameters: dose 1.25 mg/kg
In short: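 Single ip dose of 1.25, 5 or 20 mg/kg given 2 h after iv infection of neutropenic mice. Groups of 3 treated and 3 control mice sampled at 1–24 h intervals over 96 h. Kidney homogenates plated on SDA, 24 h at 35°C. PAFE = time for treated burden to rise 1 log10 CFU/kidney after serum level fell below MIC, minus the same time in controls.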

SMILES: CCCCCOc1ccc(-c2ccc(-c3ccc(C(=O)N[C@H]4C[C@@H](O)[C@@H](O)NC(=O)[C@@H]5[C@@H](O)[C@@H](C)CN5C(=O)[C@H]([C@@H](C)O)NC(=O)[C@H]([C@H](O)[C@@H](O)c5ccc(O)cc5)NC(=O)[C@@H]5C[C@@H](O)CN5C(=O)[C@H]([C@@H](C)O)NC4=O)cc3)cc2)cc1 [ANIDULAFUNGIN] ({pTerphenylCO(4''-OnC5H11)}-[Orn(4R-OH,5R-OH)]T[Hyp][hTyr(3S-OH,4S-OH)]T[Pro(3S-OH,4S-Me)]; lactam 1-C)
- MIC [1]: 2 µg/mL (≈ 1.75 µM)
- log10cfu [2]: 4.3
- Fu [3]: 1%
- Activity [4]: Active
- Activity [5]: 6.4 mg/kg
- MIC [6]: 0.06 µg/mL (≈ 0.0526 µM)
- log10cfu [7]: 1.29
- Activity [8]: Active
- ED50 [9]: 15.9 mg/kg
- Activity [10]: >96 h
- MIC [11]: 0.12 µg/mL (≈ 0.105 µM)
- MIC [12]: 0.12 µg/mL (≈ 0.105 µM)
- ED50 [13]: 8.74 mg/kg
- log10cfu [14]: 2.37
- AUC(0-inf) [15]: 382 µg·h/mL
- Activity [16]: 67 h
- Activity [17]: Active
